Results: ChEMBL document CHEMBL2401717, “Synthesis and bioactive evaluation of novel hybrids of metronidazole and berberine as new type of antimicrobial agents and their transportation behavior by human serum albumin” (Bioorg Med Chem, 2013)
In brackets after ≈: the same amount, converted by molar mass.

Columns and labels:
[1] = Stability of the compound at pH 6.5 to 8.5 after 30 mins by UV spectrophotometry; type: physicochemical; settings: buffer, pH 6.5, 0.5 h
Summary of the method: (§1)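 Stability followed by UV spectrometry across pH 6.5–8.5 and temperatures 30–80 °C.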

[2] = Stability of the compound at 30 to 80 degC after 30 mins by UV spectrophotometry; type: physicochemical; settings: 0.5 h; summary of the method: as §1
[3] = Solubility of the compound in phosphate buffer at pH 7.5 after 20 hrs by UV spectrophotometry; type: physicochemical
Summary of the method: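 Phosphate buffer pH 7.5 added to solid; suspension sonicated 10 min, then shaken at room temperature for 20 h and centrifuged. Supernatant concentration read by UV absorbance against a regression calibration curve (278 and 340 nm).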

[4] = Octanol-water partition coefficient, log P of the compound after 24 hrs by UV-Vis spectrophotometry; type: physicochemical
[5] = system: Candida; experiment: Antifungal activity against Candida mycoderma after 24 hrs by twofold broth dilution method; type: functional
Summary of the method: (§2)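 MIC by NCCLS-recommended twofold broth microdilution, run in triplicate. Strains: B. subtilis ATCC6633, E. coli DH52, M. luteus ATCC4698, P. vulgaris ATCC6896, S. dysenteriae, S. aureus ATCC25923, MRSA N315, C. albicans ATCC76615, C. mycoderma. References were chloromycin, norfloxacin and berberine for bacteria, and fluconazole for fungi.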

[6] = system: Proteus vulgaris; experiment: Antibacterial activity against Proteus vulgaris after 24 hrs by twofold broth dilution method; type: functional; summary of the method: as §2
[7] = system: Candida albicans; experiment: Antifungal activity against Candida albicans after 24 hrs by twofold broth dilution method; type: functional; summary of the method: as §2
[8] = system: Pseudomonas aeruginosa; experiment: Antibacterial activity against Pseudomonas aeruginosa after 24 hrs by twofold broth dilution method; type: functional
Summary of the method: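 Twofold broth dilution in 96-well microplates following NCCLS guidance; MIC read as the endpoint; tests run in triplicate.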

[9] = system: Shigella dysenteriae; experiment: Antibacterial activity against Shigella dysenteriae after 24 hrs by twofold broth dilution method; type: functional; summary of the method: as §2
[10] = system: Escherichia coli; experiment: Antibacterial activity against Escherichia coli DH52 after 24 hrs by twofold broth dilution method; type: functional; settings: DH52, 24 h; summary of the method: as §2
[11] = system: Micrococcus luteus; experiment: Antibacterial activity against Micrococcus luteus ATCC 4698 after 24 hrs by twofold broth dilution method; type: functional; settings: ATCC 4698, 24 h; summary of the method: as §2
[12] = system: Bacillus subtilis; experiment: Antibacterial activity against Bacillus subtilis after 24 hrs by twofold broth dilution method; type: functional; summary of the method: as §2
[13] = system: Staphylococcus aureus; experiment: Antibacterial activity against Staphylococcus aureus ATCC 25923 after 24 hrs by twofold broth dilution method; type: functional; settings: ATCC 25923, 24 h; summary of the method: as §2
[14] = system: Staphylococcus aureus; experiment: Antibacterial activity against methicillin-resistant Staphylococcus aureus N315 after 24 hrs by twofold broth dilution method; type: functional; settings: N315, 24 h; summary of the method: as §2

| Compound | Stability [1] | Stability [2] | solubility at 20 h [3] | logP at 24 h [4] | MIC [5] | MIC [6] | MIC [7] | MIC [8] | MIC [9] | MIC [10] | MIC [11] | MIC [12] | MIC [13] | MIC [14] |
| --- | --- | --- | --- | --- | --- | --- | --- | --- | --- | --- | --- | --- | --- | --- |
| COc1ccc2cc3[n+](cc2c1OCCN(CCn1c([N+](=O)[O-])cnc1C)Cc1ccc(F)cc1F)CCc1cc2c(cc1-3)OCO2.[Cl-] | Stable | Stable | 60.6 µg/mL | -0.34 | 128 µg/mL | 64 µg/mL | 64 µg/mL | 128 µg/mL | 256 µg/mL | 128 µg/mL | 128 µg/mL | 64 µg/mL | 16 µg/mL | 16 µg/mL |
| COc1ccc2cc3[n+](cc2c1OCCN(CCn1cnc([N+](=O)[O-])c1)Cc1ccc(F)cc1F)CCc1cc2c(cc1-3)OCO2.[Cl-] | Stable | Stable | 94 µg/mL | 0.5 | 8 µg/mL | 16 µg/mL | 16 µg/mL | 16 µg/mL | 4 µg/mL | 16 µg/mL | 16 µg/mL | 32 µg/mL | 16 µg/mL | 32 µg/mL |
| COc1ccc2cc3[n+](cc2c1OCCN(CCn1cnc([N+](=O)[O-])c1)Cc1ccc(Cl)c(Cl)c1)CCc1cc2c(cc1-3)OCO2.[Cl-] | Stable | Stable | 88.5 µg/mL | 0.53 | 64 µg/mL | 16 µg/mL | 16 µg/mL | 16 µg/mL | 4 µg/mL | 16 µg/mL | 16 µg/mL | 32 µg/mL | 16 µg/mL | 64 µg/mL |
| COc1ccc2cc3[n+](cc2c1OCCN(CCn1cnc([N+](=O)[O-])c1)Cc1ccccc1Cl)CCc1cc2c(cc1-3)OCO2.[Cl-] | Stable | Stable | 95.1 µg/mL | 0.51 | 128 µg/mL | 64 µg/mL | 8 µg/mL | 16 µg/mL | 16 µg/mL | 16 µg/mL | 16 µg/mL | 4 µg/mL | 4 µg/mL | 16 µg/mL |
| COc1ccc2cc3[n+](cc2c1OCCN(CCn1cnc([N+](=O)[O-])c1)Cc1cccc(Cl)c1)CCc1cc2c(cc1-3)OCO2.[Cl-] | Stable | Stable | 50.8 µg/mL | 0.57 | 32 µg/mL | 64 µg/mL | 16 µg/mL | 64 µg/mL | 256 µg/mL | 32 µg/mL | 64 µg/mL | 32 µg/mL | 8 µg/mL | 32 µg/mL |
| COc1ccc2cc3[n+](cc2c1OCCN(CCn1cnc([N+](=O)[O-])c1)Cc1ccc(Cl)cc1)CCc1cc2c(cc1-3)OCO2.[Cl-] | Stable | Stable | 64.8 µg/mL | 0.48 | 16 µg/mL | 64 µg/mL | 64 µg/mL | 64 µg/mL | 128 µg/mL | 64 µg/mL | 32 µg/mL | 64 µg/mL | 32 µg/mL | 64 µg/mL |
| COc1ccc2cc3[n+](cc2c1OCCN(CCn1cncc1[N+](=O)[O-])Cc1ccc(Cl)c(Cl)c1)CCc1cc2c(cc1-3)OCO2.[Cl-] | Stable | Stable | 80.8 µg/mL | 0.55 | 64 µg/mL | 16 µg/mL | 8 µg/mL | 8 µg/mL | 2 µg/mL | 8 µg/mL | 32 µg/mL | 16 µg/mL | 8 µg/mL | 16 µg/mL |
| COc1ccc2cc3[n+](cc2c1OCCN(CCn1cncc1[N+](=O)[O-])Cc1cccc(Cl)c1)CCc1cc2c(cc1-3)OCO2.[Cl-] | Stable | Stable | 71.3 µg/mL | 0.54 | 32 µg/mL | 64 µg/mL | 32 µg/mL | 16 µg/mL | 256 µg/mL | 32 µg/mL | 32 µg/mL | 32 µg/mL | 4 µg/mL | 16 µg/mL |
| COc1ccc2cc3[n+](cc2c1OCCN(CCn1cncc1[N+](=O)[O-])Cc1ccc(Cl)cc1)CCc1cc2c(cc1-3)OCO2.[Cl-] | Stable | Stable | 68.1 µg/mL | 0.53 | 64 µg/mL | 32 µg/mL | 32 µg/mL | 16 µg/mL | 32 µg/mL | 32 µg/mL | 64 µg/mL | 128 µg/mL | 16 µg/mL | 32 µg/mL |
| Cc1ncc([N+](=O)[O-])n1CCN(CCBr)Cc1ccc(F)cc1F | – | – | – | – | 128 µg/mL (≈ 317 µM) | 128 µg/mL (≈ 317 µM) | 128 µg/mL (≈ 317 µM) | 64 µg/mL (≈ 159 µM) | 32 µg/mL (≈ 79.4 µM) | 32 µg/mL (≈ 79.4 µM) | 128 µg/mL (≈ 317 µM) | 256 µg/mL (≈ 635 µM) | 64 µg/mL (≈ 159 µM) | 16 µg/mL (≈ 39.7 µM) |
| O=[N+]([O-])c1cn(CCN(CCBr)Cc2ccc(F)cc2F)cn1 | – | – | – | – | 8 µg/mL (≈ 20.6 µM) | 32 µg/mL (≈ 82.2 µM) | 32 µg/mL (≈ 82.2 µM) | 16 µg/mL (≈ 41.1 µM) | 16 µg/mL (≈ 41.1 µM) | 32 µg/mL (≈ 82.2 µM) | 16 µg/mL (≈ 41.1 µM) | 64 µg/mL (≈ 164 µM) | 32 µg/mL (≈ 82.2 µM) | 64 µg/mL (≈ 164 µM) |
| O=[N+]([O-])c1cn(CCN(CCBr)Cc2ccc(Cl)c(Cl)c2)cn1 | – | – | – | – | 64 µg/mL (≈ 152 µM) | 64 µg/mL (≈ 152 µM) | 32 µg/mL (≈ 75.8 µM) | 32 µg/mL (≈ 75.8 µM) | 16 µg/mL (≈ 37.9 µM) | 32 µg/mL (≈ 75.8 µM) | 64 µg/mL (≈ 152 µM) | 32 µg/mL (≈ 75.8 µM) | 32 µg/mL (≈ 75.8 µM) | 64 µg/mL (≈ 152 µM) |
| O=[N+]([O-])c1cn(CCN(CCBr)Cc2ccccc2Cl)cn1 | – | – | – | – | 128 µg/mL (≈ 330 µM) | 64 µg/mL (≈ 165 µM) | 16 µg/mL (≈ 41.3 µM) | 32 µg/mL (≈ 82.5 µM) | 32 µg/mL (≈ 82.5 µM) | 32 µg/mL (≈ 82.5 µM) | 64 µg/mL (≈ 165 µM) | 32 µg/mL (≈ 82.5 µM) | 16 µg/mL (≈ 41.3 µM) | 64 µg/mL (≈ 165 µM) |
| COc1ccc2cc3[n+](cc2c1OC)CCc1cc2c(cc1-3)OCO2.[Cl-] [BERBERINE CHLORIDE] | – | – | – | – | 128 µg/mL | 128 µg/mL | > 512 µg/mL | 256 µg/mL | 256 µg/mL | > 512 µg/mL | > 512 µg/mL | > 512 µg/mL | 512 µg/mL | 128 µg/mL |
